{"source": "paper PMC6720533", "about": "(Biomolecules & Therapeutics, 2019)", "key": {"MEK1": {"molecular_target": "MEK1 (Homo sapiens, UniProt Q02750)", "test": "Kinase activity screening", "format": "biochemical", "settings": "FX-9 at 2.5 μM, ATP at Km (10 μM)", "summary_of_the_method": "(§1)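 Radiometric substrate-phosphorylation screen covering a panel of 58 human kinases run by a contract service. […] Activity is given as a percentage of mean activity in positive control samples (100%). Values <30% were scored strong hits, 30–70% partial hits and >70% no hit.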"}, "Lyn": {"molecular_target": "Lyn (Homo sapiens, UniProt P07948)", "sequence (P07948 whole entry)": "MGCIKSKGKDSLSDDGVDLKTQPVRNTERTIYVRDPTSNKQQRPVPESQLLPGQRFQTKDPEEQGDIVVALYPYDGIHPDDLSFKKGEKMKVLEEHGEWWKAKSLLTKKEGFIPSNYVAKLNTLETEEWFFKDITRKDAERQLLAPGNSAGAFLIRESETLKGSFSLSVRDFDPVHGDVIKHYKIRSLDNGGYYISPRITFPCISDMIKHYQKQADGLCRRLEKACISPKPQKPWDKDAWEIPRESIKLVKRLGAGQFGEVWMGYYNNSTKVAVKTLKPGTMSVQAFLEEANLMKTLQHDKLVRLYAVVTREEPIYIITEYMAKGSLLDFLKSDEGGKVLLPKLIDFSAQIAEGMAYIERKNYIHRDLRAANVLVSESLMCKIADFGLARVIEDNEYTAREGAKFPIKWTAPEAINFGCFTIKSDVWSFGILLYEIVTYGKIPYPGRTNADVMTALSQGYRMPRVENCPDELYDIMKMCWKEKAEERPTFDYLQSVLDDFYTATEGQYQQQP", "test": "Kinase activity screening", "format": "biochemical", "settings": "FX-9 at 2.5 μM, ATP at Km (70 μM)", "summary_of_the_method": "as §1"}, "ASK1": {"molecular_target": "ASK1 (Homo sapiens, UniProt Q99683)", "test": "Kinase activity screening", "format": "biochemical", "settings": "FX-9 at 2.5 μM, ATP at Km (200 μM)", "summary_of_the_method": "as §1"}, "CEM cells [1]": {"tested_on": "CEM cells", "test": "Proliferation, viable cell count by trypan blue exclusion", "format": "cell-based, human", "settings": "72 h", "summary_of_the_method": "(§2)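 Human B-ALL (SEM, RS4;11) and T-ALL (Jurkat, CEM) lines were grown with 10% heat-inactivated FBS and penicillin/streptomycin at 37°C, 5% CO2. Cells took test compound at 0.1–5.0 μM (methods: 0.5–5.0 μM) or DMSO for up to 72 h. Viable cells were counted by trypan blue exclusion and expressed relative to control (100%). IC50 came from three separate experiments, each in triplicate.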"}, "PRAK": {"molecular_target": "PRAK (Homo sapiens, UniProt Q8IW41)", "sequence (Q8IW41 whole entry)": "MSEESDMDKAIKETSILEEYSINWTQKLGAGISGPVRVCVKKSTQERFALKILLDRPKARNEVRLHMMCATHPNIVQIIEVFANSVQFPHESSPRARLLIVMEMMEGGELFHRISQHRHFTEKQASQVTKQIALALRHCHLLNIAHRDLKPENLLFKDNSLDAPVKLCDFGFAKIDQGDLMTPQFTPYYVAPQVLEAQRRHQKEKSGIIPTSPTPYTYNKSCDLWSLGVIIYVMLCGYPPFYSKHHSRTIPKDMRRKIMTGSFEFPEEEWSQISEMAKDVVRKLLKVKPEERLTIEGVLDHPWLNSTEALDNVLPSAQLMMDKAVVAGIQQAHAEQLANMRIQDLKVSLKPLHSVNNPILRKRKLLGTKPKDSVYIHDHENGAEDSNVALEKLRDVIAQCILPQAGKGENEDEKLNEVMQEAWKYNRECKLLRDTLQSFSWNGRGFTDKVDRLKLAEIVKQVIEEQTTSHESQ", "test": "Kinase activity screening", "format": "biochemical", "settings": "FX-9 at 2.5 μM, ATP at Km (15 μM)", "summary_of_the_method": "(§3)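 Radiometric kinase-panel screen of 58 human kinases, measuring substrate phosphorylation. […] Activity is given as % of the mean positive-control kinase activity (100%). Below 30% counts as a strong hit, 30–70% as a partial hit, and above 70% as no hit.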"}, "RS4;11 cells": {"tested_on": "RS4;11 cells", "test": "Apoptosis, Annexin V FITC / propidium iodide flow cytometry", "format": "cell-based, human", "settings": "RS4;11, 5 μM, 72 h; DMSO 11.7%"}, "EGFR": {"molecular_target": "EGFR (Homo sapiens, UniProt P00533)", "test": "Kinase activity screening", "format": "biochemical", "settings": "FX-9 at 2.5 μM, ATP at Km (10 μM)", "summary_of_the_method": "as §1"}, "mTOR": {"molecular_target": "mTOR (Homo sapiens, UniProt P42345)", "test": "Kinase activity screening", "format": "biochemical", "settings": "FX-9 at 2.5 μM, ATP at Km (70 μM)", "summary_of_the_method": "as §3"}, "PKCα": {"molecular_target": "PKCα (Homo sapiens, UniProt P17252)", "test": "Kinase activity screening", "format": "biochemical", "settings": "FX-9 at 2.5 μM, ATP at Km (45 μM)", "summary_of_the_method": "as §1"}, "CDK9/cyclin T1": {"molecular_target": "CDK9/cyclin T1 (Homo sapiens, UniProt P50750)", "sequence (P50750 whole entry)": "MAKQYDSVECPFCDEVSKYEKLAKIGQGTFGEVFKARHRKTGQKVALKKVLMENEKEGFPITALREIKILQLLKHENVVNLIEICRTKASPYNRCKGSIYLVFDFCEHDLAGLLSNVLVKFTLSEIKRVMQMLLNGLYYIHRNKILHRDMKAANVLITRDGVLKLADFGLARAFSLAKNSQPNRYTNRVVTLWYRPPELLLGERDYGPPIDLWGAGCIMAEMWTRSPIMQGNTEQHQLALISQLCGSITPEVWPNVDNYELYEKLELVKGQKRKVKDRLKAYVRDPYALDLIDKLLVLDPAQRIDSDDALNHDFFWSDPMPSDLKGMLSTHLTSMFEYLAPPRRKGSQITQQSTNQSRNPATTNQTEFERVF", "sequence (O60563 whole entry partner)": "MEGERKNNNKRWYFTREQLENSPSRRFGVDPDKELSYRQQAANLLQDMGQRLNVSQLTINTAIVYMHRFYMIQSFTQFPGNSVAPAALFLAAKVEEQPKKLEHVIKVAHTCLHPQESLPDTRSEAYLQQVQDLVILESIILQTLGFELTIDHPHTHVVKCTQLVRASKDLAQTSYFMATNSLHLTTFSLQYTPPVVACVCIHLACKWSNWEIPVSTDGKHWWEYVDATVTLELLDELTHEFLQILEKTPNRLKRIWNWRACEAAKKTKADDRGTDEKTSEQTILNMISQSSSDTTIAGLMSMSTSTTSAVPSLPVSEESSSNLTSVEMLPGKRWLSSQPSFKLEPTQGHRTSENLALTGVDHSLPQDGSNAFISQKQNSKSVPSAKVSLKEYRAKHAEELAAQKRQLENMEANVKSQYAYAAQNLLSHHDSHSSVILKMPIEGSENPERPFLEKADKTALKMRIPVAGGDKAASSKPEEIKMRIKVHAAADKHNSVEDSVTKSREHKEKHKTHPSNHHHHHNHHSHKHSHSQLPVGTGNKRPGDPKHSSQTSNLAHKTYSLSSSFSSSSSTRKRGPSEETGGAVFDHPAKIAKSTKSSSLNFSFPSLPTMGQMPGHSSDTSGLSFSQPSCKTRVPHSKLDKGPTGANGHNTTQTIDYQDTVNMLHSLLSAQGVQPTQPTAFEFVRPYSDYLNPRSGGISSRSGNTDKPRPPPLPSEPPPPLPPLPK", "test": "Kinase activity screening", "format": "biochemical", "settings": "FX-9 at 2.5 μM, ATP at Km (45 μM)", "summary_of_the_method": "as §1"}, "LOK": {"molecular_target": "LOK (Homo sapiens, UniProt O94804)", "sequence (O94804 whole entry)": "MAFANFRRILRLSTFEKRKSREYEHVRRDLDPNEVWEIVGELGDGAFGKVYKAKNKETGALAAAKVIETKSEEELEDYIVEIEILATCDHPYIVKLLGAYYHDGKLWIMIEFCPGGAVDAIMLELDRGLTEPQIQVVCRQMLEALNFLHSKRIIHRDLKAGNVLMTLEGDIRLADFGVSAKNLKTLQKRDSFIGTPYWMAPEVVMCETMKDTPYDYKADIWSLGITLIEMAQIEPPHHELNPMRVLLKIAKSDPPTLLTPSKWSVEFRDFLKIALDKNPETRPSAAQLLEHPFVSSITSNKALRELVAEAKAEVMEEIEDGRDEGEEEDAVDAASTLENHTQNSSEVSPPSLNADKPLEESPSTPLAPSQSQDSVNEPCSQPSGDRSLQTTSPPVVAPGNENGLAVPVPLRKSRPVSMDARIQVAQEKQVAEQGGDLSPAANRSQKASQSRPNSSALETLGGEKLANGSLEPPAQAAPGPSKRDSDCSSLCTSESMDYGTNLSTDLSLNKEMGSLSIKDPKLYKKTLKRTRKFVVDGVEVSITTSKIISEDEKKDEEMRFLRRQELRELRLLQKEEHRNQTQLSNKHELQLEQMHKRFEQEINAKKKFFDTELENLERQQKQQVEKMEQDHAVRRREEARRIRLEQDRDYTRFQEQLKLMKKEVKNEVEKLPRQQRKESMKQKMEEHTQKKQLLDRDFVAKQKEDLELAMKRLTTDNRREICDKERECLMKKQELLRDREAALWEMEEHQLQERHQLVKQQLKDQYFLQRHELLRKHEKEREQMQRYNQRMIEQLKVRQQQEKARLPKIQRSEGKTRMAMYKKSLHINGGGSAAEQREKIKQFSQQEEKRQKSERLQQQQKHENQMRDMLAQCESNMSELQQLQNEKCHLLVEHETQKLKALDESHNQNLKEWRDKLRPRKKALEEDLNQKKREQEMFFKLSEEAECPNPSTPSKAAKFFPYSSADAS", "test": "Kinase activity screening", "format": "biochemical", "settings": "FX-9 at 2.5 μM, ATP at Km (120 μM)", "summary_of_the_method": "as §1"}, "Fyn": {"molecular_target": "Fyn (Homo sapiens, UniProt P06241)", "test": "Kinase activity screening", "format": "biochemical", "settings": "FX-9 at 2.5 μM, ATP at Km (70 μM)", "summary_of_the_method": "as §1"}, "MAPKAP-K2": {"molecular_target": "MAPKAP-K2 (Homo sapiens, UniProt P49137)", "test": "Kinase activity screening", "format": "biochemical", "settings": "FX-9 at 2.5 μM, ATP at Km (90 μM)", "summary_of_the_method": "as §1"}, "MLK1": {"molecular_target": "MLK1 (Homo sapiens, UniProt P80192)", "test": "Kinase activity screening", "format": "biochemical", "settings": "FX-9 at 2.5 μM, ATP at Km (45 μM)", "summary_of_the_method": "as §1"}, "PI3 Kinase (p110d/p85a)": {"molecular_target": "PI3 Kinase (p110d/p85a) (Homo sapiens, UniProt O00329)", "test": "Kinase activity screening", "format": "biochemical", "settings": "FX-9 at 2.5 μM, ATP at Km (200 μM)", "summary_of_the_method": "as §1"}, "AMPKα1": {"molecular_target": "AMPKα1 (Homo sapiens, UniProt Q13131)", "test": "Kinase activity screening", "format": "biochemical", "settings": "FX-9 at 2.5 μM, ATP at Km (45 μM)", "summary_of_the_method": "as §1"}, "Jurkat cells [2]": {"tested_on": "Jurkat cells", "test": "Apoptosis, Annexin V FITC / propidium iodide flow cytometry", "format": "cell-based, human", "settings": "5 μM, 72 h, DMSO 18.7%"}, "B- and T-ALL cells": {"tested_on": "B- and T-ALL cells", "test": "Proliferation, viable cell count by trypan blue exclusion", "format": "cell-based", "settings": "Homo sapiens, read-out: IC50 values against B- and T-ALL cells", "summary_of_the_method": "as §2"}, "SEM cells [3]": {"tested_on": "SEM cells", "test": "WST-1 metabolic activity assay", "format": "cell-based", "settings": "Homo sapiens, 72 h, read-out: metabolic activity", "summary_of_the_method": "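Test compound came from a 10 mM DMSO stock. Cells were seeded at 5×10^4/well in triplicate with 5 or 10 μM final compound; controls got matched DMSO. After 72 h at 37°C, 5% CO2, WST-1 was added for a further 3 h. Absorbance was read at 450 nm (reference 620 nm), and metabolic activity given as % of DMSO control.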"}, "IRAK4": {"molecular_target": "IRAK4 (Homo sapiens, UniProt Q9NWZ3)", "sequence (Q9NWZ3 whole entry)": "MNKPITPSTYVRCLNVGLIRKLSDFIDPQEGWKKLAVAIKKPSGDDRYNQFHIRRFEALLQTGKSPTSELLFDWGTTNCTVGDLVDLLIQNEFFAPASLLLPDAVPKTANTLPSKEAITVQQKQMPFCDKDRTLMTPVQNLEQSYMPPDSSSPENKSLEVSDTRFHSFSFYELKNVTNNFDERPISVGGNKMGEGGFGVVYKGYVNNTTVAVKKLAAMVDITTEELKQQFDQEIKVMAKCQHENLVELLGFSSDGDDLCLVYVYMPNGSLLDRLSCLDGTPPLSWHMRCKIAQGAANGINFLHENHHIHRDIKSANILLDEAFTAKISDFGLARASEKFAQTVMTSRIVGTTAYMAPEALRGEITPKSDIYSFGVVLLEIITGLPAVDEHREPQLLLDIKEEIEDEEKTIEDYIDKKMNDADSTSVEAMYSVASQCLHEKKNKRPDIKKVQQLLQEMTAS", "test": "Kinase activity screening", "format": "biochemical", "settings": "FX-9 at 2.5 μM, ATP at Km (200 μM)", "summary_of_the_method": "as §1"}, "EphA5": {"molecular_target": "EphA5 (Homo sapiens, UniProt P54756)", "test": "Kinase activity screening", "format": "biochemical", "settings": "FX-9 at 2.5 μM, ATP at Km (10 μM)", "summary_of_the_method": "as §1"}, "recombinant human CK2α1": {"molecular_target": "recombinant human CK2α1 (Homo sapiens, UniProt P68400)", "sequence (P68400 whole entry)": "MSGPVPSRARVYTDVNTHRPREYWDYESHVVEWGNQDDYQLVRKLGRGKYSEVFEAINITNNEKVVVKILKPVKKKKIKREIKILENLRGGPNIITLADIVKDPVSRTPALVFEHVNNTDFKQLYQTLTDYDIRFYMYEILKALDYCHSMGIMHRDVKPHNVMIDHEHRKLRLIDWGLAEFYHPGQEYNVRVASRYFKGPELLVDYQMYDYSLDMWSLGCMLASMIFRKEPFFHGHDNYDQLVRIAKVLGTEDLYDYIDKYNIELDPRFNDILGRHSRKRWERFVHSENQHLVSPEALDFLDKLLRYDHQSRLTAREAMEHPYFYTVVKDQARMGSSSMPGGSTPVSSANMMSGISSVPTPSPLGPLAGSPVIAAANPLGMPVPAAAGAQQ", "test": "CK2 kinase activity assay", "format": "biochemical", "settings": "60 min", "summary_of_the_method": "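Recombinant human CK2α1 (50 ng) was incubated with 2.5 μg CK2α1 substrate, 10 μM ATP, and test compound, reference inhibitor or DMSO for 60 min at room temperature. ADP-Glo reagent stopped the reaction and depleted remaining ATP. Detection reagent then converted ADP to ATP for luciferase/luciferin luminescence, which tracks the ADP formed as the measure of kinase activity.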"}, "SEM cells [4]": {"tested_on": "SEM cells", "test": "Apoptosis, Annexin V FITC / propidium iodide flow cytometry", "format": "cell-based, human", "settings": "5 μM, 72 h, DMSO 7.4%"}, "PKA": {"molecular_target": "PKA (Homo sapiens, UniProt P17612)", "test": "Kinase activity screening", "format": "biochemical", "settings": "FX-9 at 2.5 μM, ATP at Km (10 μM)", "summary_of_the_method": "as §1"}, "Jurkat cells [5]": {"tested_on": "Jurkat cells", "test": "Proliferation, viable cell count by trypan blue exclusion", "format": "cell-based, human", "settings": "72 h", "summary_of_the_method": "as §2"}, "CK1γ1": {"molecular_target": "CK1γ1 (Homo sapiens, UniProt Q9HCP0)", "sequence (Q9HCP0 whole entry)": "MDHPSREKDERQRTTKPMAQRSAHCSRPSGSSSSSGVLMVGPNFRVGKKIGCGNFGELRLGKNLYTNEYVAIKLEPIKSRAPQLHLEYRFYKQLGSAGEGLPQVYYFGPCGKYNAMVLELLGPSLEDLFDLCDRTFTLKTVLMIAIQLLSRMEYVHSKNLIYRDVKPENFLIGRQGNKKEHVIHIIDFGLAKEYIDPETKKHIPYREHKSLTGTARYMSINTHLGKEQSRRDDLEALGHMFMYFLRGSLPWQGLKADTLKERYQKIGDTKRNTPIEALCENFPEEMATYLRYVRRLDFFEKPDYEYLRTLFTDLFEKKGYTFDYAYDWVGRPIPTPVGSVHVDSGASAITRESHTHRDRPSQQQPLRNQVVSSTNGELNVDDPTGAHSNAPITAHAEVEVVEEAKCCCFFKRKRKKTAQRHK", "test": "Kinase activity screening", "format": "biochemical", "settings": "FX-9 at 2.5 μM, ATP at Km (15 μM)", "summary_of_the_method": "as §1"}, "IKKα": {"molecular_target": "IKKα (Homo sapiens, UniProt O15111)", "test": "Kinase activity screening", "format": "biochemical", "settings": "FX-9 at 2.5 μM, ATP at Km (10 μM)", "summary_of_the_method": "as §1"}, "CEM cells [6]": {"tested_on": "CEM cells", "test": "Apoptosis, Annexin V FITC / propidium iodide flow cytometry", "format": "cell-based, human", "settings": "5 μM, 72 h, DMSO 7.3%"}, "SAPK2a": {"molecular_target": "SAPK2a (Homo sapiens, UniProt Q16539)", "test": "Kinase activity screening", "format": "biochemical", "settings": "FX-9 at 2.5 μM, ATP at Km (90 μM)", "summary_of_the_method": "as §3"}}, "data": [{"smiles": "Cc1ccc(-c2cc3ccccc3c(N)n2)cc1", "note": "[FX-9, 3-(p-Tolyl)isoquinolin-1-amine]", "values": [{"measurement": "Kinase activity (% control)", "setting": "MEK1", "value": 90, "unit": "% control"}, {"measurement": "Kinase activity (% control)", "setting": "Lyn", "value": 87, "unit": "% control"}, {"measurement": "Kinase activity (% control)", "setting": "ASK1", "value": 101, "unit": "% control"}, {"measurement": "Proliferation compared to control cells (100%)", "setting": "CEM cells [1]; CEM, 2.5 μM", "value": 24.1, "unit": "%"}, {"measurement": "IC50", "setting": "CEM cells [1]; Homo sapiens, CCRF-CEM, read-out: IC50 based on proliferation", "value": "1940 ± 30", "unit": "nM"}, {"measurement": "Kinase activity (% control)", "setting": "PRAK", "value": 79, "unit": "% control"}, {"measurement": "Apoptosis (total of early apoptotic and late apoptotic and necrotic cells)", "setting": "RS4;11 cells", "value": 84.6, "unit": "%"}, {"measurement": "Kinase activity (% control)", "setting": "EGFR", "value": 101, "unit": "% control"}, {"measurement": "Kinase activity (% control)", "setting": "mTOR", "value": 100, "unit": "% control"}, {"measurement": "Kinase activity (% control)", "setting": "PKCα", "value": 99, "unit": "% control"}, {"measurement": "Kinase activity (% control)", "setting": "CDK9/cyclin T1", "value": 86, "unit": "% control"}, {"measurement": "Kinase activity (% control)", "setting": "LOK", "value": 101, "unit": "% control"}, {"measurement": "Kinase activity (% control)", "setting": "Fyn", "value": 97, "unit": "% control"}, {"measurement": "Kinase activity (% control)", "setting": "MAPKAP-K2", "value": 87, "unit": "% control"}, {"measurement": "Kinase activity (% control)", "setting": "MLK1", "value": 84, "unit": "% control"}, {"measurement": "Kinase activity (% control)", "setting": "PI3 Kinase (p110d/p85a)", "value": 100, "unit": "% control"}, {"measurement": "Kinase activity (% control)", "setting": "AMPKα1", "value": 98, "unit": "% control"}, {"measurement": "Apoptosis (total of early apoptotic and late apoptotic and necrotic cells)", "setting": "Jurkat cells [2]", "value": 48.7, "unit": "%"}, {"measurement": "IC50", "setting": "B- and T-ALL cells", "value": "540 to 1940", "unit": "nM"}, {"measurement": "activity at 5 µM", "setting": "SEM cells [3]", "value": 1.2, "unit": "%"}, {"measurement": "activity at 10 µM", "setting": "SEM cells [3]", "value": 0.6, "unit": "%"}, {"measurement": "Kinase activity (% control)", "setting": "IRAK4", "value": 95, "unit": "% control"}, {"measurement": "Kinase activity (% control)", "setting": "EphA5", "value": 98, "unit": "% control"}, {"measurement": "CK2 enzyme activity", "setting": "recombinant human CK2α1; 10 μM FX-9, 10 μM ATP", "value": "not changed significantly"}, {"measurement": "CK2 enzyme activity", "setting": "recombinant human CK2α1; increasing concentrations, 10 μM ATP", "value": "No changes of CK2 enzyme activity"}, {"measurement": "Apoptosis (total of early apoptotic and late apoptotic and necrotic cells)", "setting": "SEM cells [4]", "value": 75.9, "unit": "%"}, {"measurement": "Kinase activity (% control)", "setting": "PKA", "value": 92, "unit": "% control"}, {"measurement": "Proliferation compared to control cells (100%)", "setting": "Jurkat cells [5]; 2.5 μM", "value": 16.3, "unit": "%"}, {"measurement": "IC50", "setting": "Jurkat cells [5]; Homo sapiens, read-out: IC50 based on proliferation", "value": "1670 ± 30", "unit": "nM"}, {"measurement": "Kinase activity (% control)", "setting": "CK1γ1", "value": 98, "unit": "% control"}, {"measurement": "Kinase activity (% control)", "setting": "IKKα", "value": 91, "unit": "% control"}, {"measurement": "Apoptosis (total of early apoptotic and late apoptotic and necrotic cells)", "setting": "CEM cells [6]", "value": 90.4, "unit": "%"}, {"measurement": "Kinase activity (% control)", "setting": "SAPK2a", "value": 98, "unit": "% control"}]}]}
